Shown are actives, neighbours in structure and some others; about 2.2% of the full set was active somewhere.
Wee1 degr inh – blocks degradation of human Wee1 kinase; HeLa Luc-Wee1K328M stability, luciferase luminescence; 100% = proteasome inhibitor MG132 effect; reporter increase, % at 5 µM; 220,000 tested, 1.2% active; AID 1321;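 active = activation above the mean of all tested compounds plus 3 SD, set per screening run, cut at about 8.8% in these data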;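 also: cells exposed to compound for 20 h before luminescence read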
Target sequence (P30291 whole entry K328M): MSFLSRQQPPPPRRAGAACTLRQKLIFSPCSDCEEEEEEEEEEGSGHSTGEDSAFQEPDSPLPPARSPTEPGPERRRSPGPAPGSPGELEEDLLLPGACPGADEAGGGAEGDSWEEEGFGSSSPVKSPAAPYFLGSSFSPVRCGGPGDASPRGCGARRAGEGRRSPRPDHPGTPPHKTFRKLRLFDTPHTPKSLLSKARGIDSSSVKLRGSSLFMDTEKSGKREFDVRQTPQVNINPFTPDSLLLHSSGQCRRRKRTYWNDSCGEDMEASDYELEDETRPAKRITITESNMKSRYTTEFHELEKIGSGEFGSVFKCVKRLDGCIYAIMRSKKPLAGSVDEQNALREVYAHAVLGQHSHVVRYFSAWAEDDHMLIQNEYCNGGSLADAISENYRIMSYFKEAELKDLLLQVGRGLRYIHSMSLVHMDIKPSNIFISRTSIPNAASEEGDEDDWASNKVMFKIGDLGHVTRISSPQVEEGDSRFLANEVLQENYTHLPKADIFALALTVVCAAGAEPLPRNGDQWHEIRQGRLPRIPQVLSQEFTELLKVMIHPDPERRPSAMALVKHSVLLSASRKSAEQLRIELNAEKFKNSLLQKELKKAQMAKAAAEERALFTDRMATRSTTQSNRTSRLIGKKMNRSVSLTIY
PKD1 inh – inhibitors of human PKD1 kinase; Q15139; PKD1 kinase fluorescence polarization assay; inhibition, % (concentration not given with the values); 200,000 tested, 0.056% active; in the data active = inhibition above about 50%
DTT redox prof – compounds producing H2O2 with reducing agent – biochemical, NIH compound library profiling, artefact control for MLSCN library redox annotation, primary screen | DTT-dependent redox cycling H2O2, phenol red/HRP absorbance; 100% = 100 µM peroxide control, 0% = buffer | activation, % at 10 µM | 200,000 tested, 0.03% active | AID 878;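 active = activation of at least 50% relative to the plate's high and low controls in the primary single-dose screen; inactive = activation below 50%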;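 also: compound incubated with DTT at 0.8 mM final as the reducing agent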
Arbovirus anti – arbovirus infection inhibition; inhibition, % at 10 µM; arbovirus infection cell-based antiviral screen; AID 1251; 200,000 tested, 0.37% active; in the data active = inhibition above about 30%
RBBP9 inhibitor – blocks human serine hydrolase RBBP9 | O75884 | recombinant RBBP9, FP-Rh probe fluorescence polarization | inhibition, % at 7.94 µM | 220,000 tested, 0.2% active | AID 1515;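 active = inhibition above the campaign mean of all tested compounds plus 3 SD, cut at about 14% in these data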
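system = RBBP9 protein | input = RBBP9 at 2.5 µM in dispensed solution, before mixing | measured by = fluorescence polarization (mP), excitation 525 nm, emission 598 nm | incubation = enzyme-compound preincubation 30 min, then probe labeling 45 min, 25 °C | buffer or medium = Tris-NaCl-Pluronic buffer, pH 8.0 | compound = single dose 7.94 µM | also added = FP-Rh probe, 375 nM dispensing solution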
p97 ATPase inh – inhibitors of human p97 ATPase; P55072; recombinant p97 ATPase, Kinase-Glo ATP luminescence, 3 h; inhibition, % at 8 µM; 220,000 tested, 0.42% active; AID 1481; in the data active = inhibition above about 15%
FP interf 140K – counter-screen for PKD inhibitors: fluorescence polarization interference | shares compounds with PKD1 inh | PKD1 FP assay interference counter-screen | inhibition, % at 10 µM | 85 tested, under 10 active; call rule not given here
Redox H2O2 DR – redox cycling H2O2 generation, confirmed; 60 tested, 40% active; AID 1234; DTT-dependent redox cycling H2O2, phenol red-HRP absorbance; shares compounds with DTT redox prof; EC50, µM;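 active = EC50 under a set limit for hydrogen peroxide production with the reducing agent DTT present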
Wee1 degr conf – confirmation of human Wee1 degradation inhibitors; activation, % at 5 µM; HeLa Luc-Wee1K328M degradation, luminescence; vehicle 0%, proteasome-blocked wells 100%; 1,100 tested, 4% active; shares compounds with Wee1 degr inh; AID 1410; in the data active = activation above about 8.9%
p97 confirm – confirmation of human p97 ATPase inhibitors | shares compounds with p97 ATPase inh | 760 tested, 44% active | recombinant p97 ATPase, Kinase-Glo ATP luminescence | inhibition, % at 8 µM | AID 1517;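 active = percent inhibition of p97 ATPase above a set limit, the primary screen's mean plus 3 SD, cut at about 15% in these data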
Each line names hits and unclear results; the compound was inactive in the other large screens (follow-up assays come after a bar, where shown); ! = not confirmed by another sample.

CCN1CC2([N+](=O)[O-])CC=C(Cl)C([N+](=O)[O-])(C1)C2 (stereo not given)	none
Cc1c2ccncc2c(C)c2c1[nH]c1ccccc12	PKD1 inh 87
c1ccc2c(c1)[nH]c1cnccc12	none
CC12CN3CC(C)(CN(C1)C3c1ccco1)C2=O (stereo not given)	Wee1 degr inh 9.3
O=c1[nH]c(=S)n(C2CC2)c(O)c1/C=N/Nc1cccc2ccccc12	Wee1 degr inh 8.9
O=c1oc2ccccc2c(O)c1[C@H]1c2ccc(O)cc2Oc2c1c(=O)oc1ccccc21	none (no result: PKD1 inh, DTT redox prof, Arbovirus anti)
O=[N+]([O-])NC1=NCN(Cc2ccco2)CN1Cc1ccco1	none
Clc1ccc(Cn2ccnc2)cn1	none
Cc1ccccc1-n1c(/C=C/c2ccccn2)nc2ccccc2c1=O	none (no result: PKD1 inh, DTT redox prof, Arbovirus anti)
COc1cc(CN=C(C)c2c(O)n(C)c(=O)n(C)c2=O)cc(OC)c1	Wee1 degr inh 9.0 (no result: PKD1 inh, DTT redox prof, Arbovirus anti)
CN1C2CCC1/C(=C/c1ccccn1)C(=O)/C2=C\c1ccccn1	Wee1 degr inh 21
Cc1cc(C(=O)CS(=O)(=O)c2ccccc2)cc(C)c1OC(=O)N(C)C	Wee1 degr inh 10
CC(NCc1ccc(Cl)cc1)C(O)c1ccccc1 (stereo not given)	Wee1 degr inh 8.9
CCCCn1c(NC(=O)c2ccc(Br)o2)c(C(=O)OCC)c2nc3ccccc3nc21	p97 ATPase inh 17
CCCCC(=O)N/N=C/c1c(O)n(-c2cccc3ccccc23)c(=O)[nH]c1=O	none (no result: PKD1 inh, DTT redox prof, Arbovirus anti)
O=C(CN1CCCCC1)c1ccc2c(c1)OCO2	none (no result: PKD1 inh, DTT redox prof, Arbovirus anti)
Cc1nn(C2CCOC(C)(C)C2)c2c1C(c1ccc3c(c1)OCO3)SCC(=O)N2 (stereo not given)	Wee1 degr inh 11
CC(=O)OC1(c2ccccc2)CC(C(C)(C)C)CN(C(C)(C)C)C1 (stereo not given)	Wee1 degr inh 14 | Wee1 degr conf inactive
Cn1c(=O)c2c(nc(N/N=C/c3c(O)n(-c4ccccc4)c(=S)[nH]c3=O)n2C)n(C)c1=O	none
Cc1ccc(-c2nn(Cc3ccccc3)cc2C=O)cc1	Wee1 degr inh 9.1
CN1CCc2nc(N)c(C#N)c(-c3ccccc3)c2C1	none
Oc1cccc2nc3ccccc3nc12	none (no result: PKD1 inh, DTT redox prof, Arbovirus anti)
O=C(N/N=C/c1c(O)n(Cc2ccco2)c(=O)[nH]c1=O)c1ccccc1O	none (no result: PKD1 inh, DTT redox prof, Arbovirus anti)
CN1CCc2nc3sc(C#N)c(N)c3c(-c3cccs3)c2C1	Arbovirus anti 32
Cc1ccc(S(=O)(=O)CC(=O)c2cc(C)c(OC(=O)N(C)C)c(C)c2)cc1	none
Cc1ccc2[nH]c(=S)n(-c3cccnc3)c(=O)c2c1	none (no result: PKD1 inh, DTT redox prof, Arbovirus anti)
Cc1ccc(/C=C2/C(=O)NC(=O)N(C)C2=O)cc1	Wee1 degr inh 8.9
COc1ccc(N=Nc2c(O)[nH]c(=S)[nH]c2=O)cc1	Wee1 degr inh 9.8
CN(C)C1(CNC(=O)c2ccc(Cl)c(S(=O)(=O)NCc3ccco3)c2)CCCCC1	Wee1 degr inh 15
COc1cc(CC2(CCc3ccncc3)C(=O)NC(=O)NC2=O)cc(OC)c1OC	none
CCC(=NCC1CCCO1)c1c(O)n(Cc2ccccc2)c(=O)[nH]c1=O (stereo not given)	none
COc1ccc(CN2CCN(c3ccccc3F)CC2)cc1O	none
Cc1ccsc1C(=O)C1CCCN(Cc2cnn(C(C)C)c2)C1 (stereo not given)	none
Cc1cccc(N/N=C(\C(N)=O)C2=NC(C)(C)Cc3ccccc32)c1	none
COc1ccc(-c2cc(=NCCCCCC(=O)O)c3cc(C)ccc3o2)cc1	Wee1 degr inh 17 | Wee1 degr conf inactive
CCOc1ccc(N2C(=O)NC(=O)/C(=C/c3cnc(SC)nc3)C2=O)cc1	Wee1 degr inh 10
COc1ccc(S(=O)(=O)N2CC3CC(C2)c2cccc(=O)n2C3)cc1 (stereo not given)	none
CCc1c(C)nc(N)nc1N1N=C1SC(C(C)=O)C(C)=O	none
CC/C(=N\NC(=O)c1ccccc1)c1c(O)n(Cc2ccccc2)c(=O)[nH]c1=O	Wee1 degr inh 10 (no result: PKD1 inh, DTT redox prof, Arbovirus anti)
O=C(C[N+]12CCC(CC1)C(CO)C2)c1ccc([N+](=O)[O-])cc1 (stereo not given)	Wee1 degr inh 14 | Wee1 degr conf inactive
O=[N+]([O-])/C=C1\NCCN1Cc1ccc(Cl)nc1	Wee1 degr inh 9.6!
O=C(O)c1cccc2c1NC(c1cccc([N+](=O)[O-])c1)C1CC(Sc3ccccc3[N+](=O)[O-])C(Cl)C21 (stereo not given)	none
OC1/C(=C/c2ccccc2F)N2CCC1CC2 (stereo not given)	none
O=P(Oc1ccccc1)(Oc1ccccc1)c1ccccc1	none (no result: PKD1 inh, DTT redox prof, Arbovirus anti)
CC(NCc1ccc(Cl)cc1Cl)C(O)c1ccccc1 (stereo not given)	none
COc1ccc2ccc(O)c(CN3CC=C(c4ccccc4)CC3)c2c1	Arbovirus anti 30
COc1ccccc1N1CCN(Cc2ccc(F)cc2)CC1	Wee1 degr inh 14 | Wee1 degr conf inactive
O=C1Nc2ccccc2/C1=C/c1cnc[nH]1	PKD1 inh 69 | FP interf 140K inactive
COc1cc2c(cc1OC)-c1c(OC)c(OC)c(OC)c3ccnc(c13)C2=O	PKD1 inh 50 | FP interf 140K inactive
O=[N+]([O-])c1cc(-c2ccc([As](=O)(O)O)cc2)ccc1[As](=O)(O)O	none (no result: PKD1 inh, DTT redox prof, Arbovirus anti)
CCCCn1c(NS(=O)(=O)c2ccccc2)c(C(=O)OCC)c2nc3ccccc3nc21	DTT redox prof 167, p97 ATPase inh 21 | Redox H2O2 DR inactive | p97 confirm inactive
N=C1c2ccccc2CN1c1ccc(F)c([N+](=O)[O-])c1	none (no result: PKD1 inh, DTT redox prof, Arbovirus anti)
Cc1ccsc1C(=O)C1CCCN(Cc2cnc(N)nc2)C1 (stereo not given)	Wee1 degr inh 9.6 (no result: PKD1 inh, DTT redox prof, Arbovirus anti)
O=C(O)c1ccc2c(c1)C1C(Cl)C(Sc3ccccc3[N+](=O)[O-])CC1C(c1cccc([N+](=O)[O-])c1)N2 (stereo not given)	p97 ATPase inh 15
O=c1c2ccccc2[nH]c(=S)n1-c1cccnc1	Wee1 degr inh 9.7 (no result: PKD1 inh, DTT redox prof, Arbovirus anti)
CCC(=O)N1N=C(c2c(O)n(CCc3ccccc3)c(=O)[nH]c2=O)CC1c1ccc(OC)c(OC)c1 (stereo not given)	none (no result: PKD1 inh, DTT redox prof, Arbovirus anti)

Source: PubChem (several laboratories)
